The values that follow come from paper PMC11003496 (Journal of Enzyme Inhibition and Medicinal Chemistry, 2023).

A word on the IC50: it is the midpoint of a concentration-inhibition curve.

Assay [1] addresses T1, COX-2 (Homo sapiens, UniProt P35354).
T1 sequence (P35354 18-604): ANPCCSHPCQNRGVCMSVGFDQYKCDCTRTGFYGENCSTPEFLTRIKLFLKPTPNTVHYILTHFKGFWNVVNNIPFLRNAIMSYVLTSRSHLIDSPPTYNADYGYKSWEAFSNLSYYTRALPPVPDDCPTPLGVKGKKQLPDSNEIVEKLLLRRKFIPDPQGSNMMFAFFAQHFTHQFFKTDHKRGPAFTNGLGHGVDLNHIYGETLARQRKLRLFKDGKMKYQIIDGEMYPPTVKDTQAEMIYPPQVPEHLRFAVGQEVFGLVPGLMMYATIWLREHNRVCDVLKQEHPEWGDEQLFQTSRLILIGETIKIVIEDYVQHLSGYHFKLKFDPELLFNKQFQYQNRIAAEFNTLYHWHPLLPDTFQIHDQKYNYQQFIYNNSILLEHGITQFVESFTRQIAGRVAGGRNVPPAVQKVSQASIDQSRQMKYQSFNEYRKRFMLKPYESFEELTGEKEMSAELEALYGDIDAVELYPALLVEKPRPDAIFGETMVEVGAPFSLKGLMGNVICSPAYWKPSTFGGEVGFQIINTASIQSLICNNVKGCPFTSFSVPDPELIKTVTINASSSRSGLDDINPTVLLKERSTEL
In words: biochemical. To be noted: for COX-2 S.I.: in vitro COX-2 selectivity index, IC50 (COX-1)/IC50 (COX-2).

For assay [2], the target named is T2, COX-1 (Ovis aries, UniProt P05979).
T2 sequence (P05979 25-600): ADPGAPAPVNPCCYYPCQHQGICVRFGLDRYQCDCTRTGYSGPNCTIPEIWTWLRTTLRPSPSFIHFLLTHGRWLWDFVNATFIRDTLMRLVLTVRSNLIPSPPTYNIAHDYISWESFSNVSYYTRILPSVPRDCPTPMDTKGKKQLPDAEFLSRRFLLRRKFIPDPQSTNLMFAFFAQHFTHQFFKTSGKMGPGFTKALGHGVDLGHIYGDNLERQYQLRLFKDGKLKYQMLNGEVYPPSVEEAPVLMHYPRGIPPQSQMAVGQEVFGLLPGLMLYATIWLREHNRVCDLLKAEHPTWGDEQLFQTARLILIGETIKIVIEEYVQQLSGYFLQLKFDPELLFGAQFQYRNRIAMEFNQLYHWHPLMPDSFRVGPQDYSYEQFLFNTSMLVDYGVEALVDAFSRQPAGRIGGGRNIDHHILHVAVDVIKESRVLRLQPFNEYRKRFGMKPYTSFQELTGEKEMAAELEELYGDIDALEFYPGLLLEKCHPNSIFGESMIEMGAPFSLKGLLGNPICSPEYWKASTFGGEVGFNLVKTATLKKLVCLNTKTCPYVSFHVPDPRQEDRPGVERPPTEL
In words: In vitro COX-1 inhibition. The class given is biochemical.

Assay [3] concerns the target EGFR (Homo sapiens, UniProt P00533). In words: EGFR Kinase Assay Kit. Type of assay: biochemical. An outline of the steps:
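Kinase kit assay. Each well held kinase buffer with DTT, ATP, and Poly(Glu:Tyr 4:1) PTK substrate (10 mg/ml stock). Test compound was added, and diluted EGFR enzyme started the reaction. Incubated 40 min at 30 °C, then Kinase-Glo Max reagent for 15 min at room temperature, and luminescence read. Controls were no-inhibitor wells and enzyme-free blanks.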

The subject of assay [4] is breast MCF7 cells. In words: Cell cycle analysis by flow cytometry. Type of assay: cell-based, human. Conditions: for cell cycle arrest phase: compound at its IC50; for %G0-G1 / %G2-M / %S: compound at its IC50, 24 h. An outline of the steps: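 MCF7 breast cells were exposed to the test compound for 24 h, then rinsed with PBS, centrifuged and fixed in 70% ethanol. After a PBS wash they were suspended in 0.1 mg/mL RNase and stained with propidium iodide. Flow cytometry on a FACS Calibur measured DNA content to give G0/G1, S and G2/M distribution against negative control.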
A general note: A flow cytometer gives signals particle by particle.

In assay [5] the target is T3, aromatase (CYP19A) (Homo sapiens, UniProt P11511).
T3 sequence (P11511 1-503): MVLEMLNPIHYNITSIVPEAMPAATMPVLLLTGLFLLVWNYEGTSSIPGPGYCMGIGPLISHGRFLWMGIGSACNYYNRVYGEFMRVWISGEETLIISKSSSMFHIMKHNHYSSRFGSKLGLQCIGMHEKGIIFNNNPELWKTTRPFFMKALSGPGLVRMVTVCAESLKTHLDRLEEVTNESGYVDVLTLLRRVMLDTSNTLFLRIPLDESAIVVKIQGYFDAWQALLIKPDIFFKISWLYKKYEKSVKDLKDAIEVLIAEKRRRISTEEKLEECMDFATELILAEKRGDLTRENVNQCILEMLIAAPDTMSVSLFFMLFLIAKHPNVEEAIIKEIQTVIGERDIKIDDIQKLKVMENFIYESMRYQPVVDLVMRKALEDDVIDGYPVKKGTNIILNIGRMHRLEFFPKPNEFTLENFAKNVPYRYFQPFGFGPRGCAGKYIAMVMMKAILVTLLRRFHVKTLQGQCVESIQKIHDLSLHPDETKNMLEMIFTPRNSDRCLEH
In words: Aromatase. Type of assay: biochemical.

Assay [6] relates to A549 non-small cell lung cancer. The assay is described as follows: MTT cell viability assay, A549. The class given is cell-based. Conditions: Homo sapiens, A549, 48 h, read-out: A549 IC50. Background: Tetrazolium dyes change colour on reduction, which living cells bring about.
The test system of assay [7] is MCF7 human breast adenocarcinoma cell line. The assay is described as follows: MTT cell viability assay, MCF-7. Type of assay: cell-based. Conditions: MCF7, 48 h, read-out: MCF-7 IC50.
Assay [8] concerns the target B-RAF^V600E (Homo sapiens, UniProt P15056, V600E). In words: B-RAF^V600E Kinase Assay Kit. Type of assay: biochemical.
In assay [9] the test system is Hep3b hepatocellular carcinoma cell line. The assay is described as follows: MTT cell viability assay, HEP-3B. The class given is cell-based. To be noted: Homo sapiens, 48 h, read-out: HEP-3B IC50.
Assay [10] concerns normal fibroblast F180. The assay is described as follows: MTT cell viability assay, F180. The class given is cell-based. To be noted: F180, 48 h, read-out: F180 IC50.
The test system of assay [11] is MCF7 breast cells. In words: Apoptosis by Annexin-V-FITC/PI flow cytometry. The class given is cell-based, human. Conditions: for Apoptosis Early / Apoptosis Late / Apoptosis Total / Necrosis: compound at its IC50, 24 h; for late apoptosis increase compared to control: control 0.27% (late); for early apoptosis increase compared to control: control 0.41% (early). A digest of the protocol:
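MCF7 breast cells were treated with the test compound for 24 h, then collected and rinsed twice with PBS. They were stained with Annexin-V-FITC plus propidium iodide for 30 min at room temperature in the dark. Analysis on a FACS Calibur flow cytometer gave early apoptotic, late apoptotic and necrotic fractions, compared against untreated control.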

Chain of EGFR (P00533 25-1210): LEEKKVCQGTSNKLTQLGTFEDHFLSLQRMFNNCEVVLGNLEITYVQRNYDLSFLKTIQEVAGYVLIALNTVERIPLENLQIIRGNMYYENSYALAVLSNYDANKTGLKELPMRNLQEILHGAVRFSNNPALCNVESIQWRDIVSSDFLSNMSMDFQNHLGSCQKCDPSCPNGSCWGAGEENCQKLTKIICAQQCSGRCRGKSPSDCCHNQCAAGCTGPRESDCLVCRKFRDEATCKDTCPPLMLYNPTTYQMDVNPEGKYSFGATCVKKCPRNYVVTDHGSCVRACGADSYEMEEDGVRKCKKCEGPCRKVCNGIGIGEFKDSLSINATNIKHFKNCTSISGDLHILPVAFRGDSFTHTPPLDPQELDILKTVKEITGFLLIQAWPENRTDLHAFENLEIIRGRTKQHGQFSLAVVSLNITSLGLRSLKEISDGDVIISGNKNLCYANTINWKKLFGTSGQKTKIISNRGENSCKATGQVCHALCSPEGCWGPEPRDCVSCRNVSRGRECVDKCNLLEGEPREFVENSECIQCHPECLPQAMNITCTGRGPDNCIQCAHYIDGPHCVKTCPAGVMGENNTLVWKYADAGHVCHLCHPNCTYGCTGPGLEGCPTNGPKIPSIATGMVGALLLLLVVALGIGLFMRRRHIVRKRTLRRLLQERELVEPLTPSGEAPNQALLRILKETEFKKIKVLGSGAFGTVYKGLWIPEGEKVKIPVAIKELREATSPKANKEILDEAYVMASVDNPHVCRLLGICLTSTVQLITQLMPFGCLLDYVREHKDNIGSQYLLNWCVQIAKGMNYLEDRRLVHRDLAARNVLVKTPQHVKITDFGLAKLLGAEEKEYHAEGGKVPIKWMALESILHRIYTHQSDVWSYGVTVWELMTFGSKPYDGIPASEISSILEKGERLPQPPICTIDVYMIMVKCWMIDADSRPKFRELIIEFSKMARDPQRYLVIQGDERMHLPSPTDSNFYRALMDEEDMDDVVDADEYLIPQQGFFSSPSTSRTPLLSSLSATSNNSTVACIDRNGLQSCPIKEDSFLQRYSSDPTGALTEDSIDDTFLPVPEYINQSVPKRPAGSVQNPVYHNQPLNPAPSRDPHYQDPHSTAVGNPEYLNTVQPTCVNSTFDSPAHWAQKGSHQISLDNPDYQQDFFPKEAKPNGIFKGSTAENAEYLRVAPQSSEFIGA
Chain of B-RAF^V600E (P15056 whole entry V600E): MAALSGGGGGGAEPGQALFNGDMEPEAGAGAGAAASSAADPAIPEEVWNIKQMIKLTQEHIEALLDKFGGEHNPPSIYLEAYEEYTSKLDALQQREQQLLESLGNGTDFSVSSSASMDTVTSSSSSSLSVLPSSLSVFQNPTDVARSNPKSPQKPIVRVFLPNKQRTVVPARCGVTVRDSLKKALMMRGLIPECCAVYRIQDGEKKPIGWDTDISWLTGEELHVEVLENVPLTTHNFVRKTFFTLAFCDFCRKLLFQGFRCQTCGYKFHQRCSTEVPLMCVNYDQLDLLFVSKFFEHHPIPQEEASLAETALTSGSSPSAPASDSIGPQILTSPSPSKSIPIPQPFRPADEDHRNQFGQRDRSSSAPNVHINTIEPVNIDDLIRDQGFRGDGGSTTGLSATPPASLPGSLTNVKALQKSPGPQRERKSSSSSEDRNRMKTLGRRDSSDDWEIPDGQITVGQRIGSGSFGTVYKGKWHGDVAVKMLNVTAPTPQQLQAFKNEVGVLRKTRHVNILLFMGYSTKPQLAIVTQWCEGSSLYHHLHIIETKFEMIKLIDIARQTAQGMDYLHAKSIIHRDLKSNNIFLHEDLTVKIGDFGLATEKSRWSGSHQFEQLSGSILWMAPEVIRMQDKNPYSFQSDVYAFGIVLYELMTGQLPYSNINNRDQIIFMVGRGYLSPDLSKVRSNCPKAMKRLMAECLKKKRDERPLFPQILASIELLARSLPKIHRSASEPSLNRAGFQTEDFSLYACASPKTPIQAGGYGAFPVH

As for `COc1ccc(-n2c(SC/C(=N/O)c3ccccc3)nnc2-c2nnn(-c3ccc(S(N)(=O)=O)cc3)c2C)cc1` [Compound 19g, (E)-4-(4-(5-((2-(hydroxyimino)-2-phenylethyl)thio)-4-(4-methoxyphenyl)-4H-1,2,4-triazol-3-yl)-5-methyl-1H-1,2,3-triazol-1-yl)benzenesulfonamide], the values for the IC50 in [1] and in assay [2] were 0.394 ± 0.031 µM and 4.76 ± 0.034 µM, respectively. For the same molecule, the “COX-2 S.I.” value in assay [1] came out at 12.08.

In assay [3], `COC(=O)N[C@@H](C)CNc1nccc(-c2cn(C(C)C)nc2-c2cc(Cl)cc(NS(C)(=O)=O)c2F)n1` [Encorafenib, encorafenib, reference compound] displayed an IC50 of 0.037 µM.

Turning to `Cc1c(-c2nnc(SC/C(=N/O)c3ccccc3)n2-c2ccccc2)nnn1-c1ccc(S(N)(=O)=O)cc1` [Compound 19a, (E)-4-(4-(5-((2-(hydroxyimino)-2-phenylethyl)thio)-4-phenyl-4H-1,2,4-triazol-3-yl)-5-methyl-1H-1,2,3-triazol-1-yl)benzenesulfonamide], the IC50 in [1] came out at 0.343 ± 0.07 µM; in assay [2] it was 4.84 ± 0.02 µM. Also, the “COX-2 S.I.” value in assay [1] was 14.11.

`Cc1ccc(/C(CSc2nnc(-c3nnn(-c4ccc(S(N)(=O)=O)cc4)c3C)n2-c2ccccc2)=N\O)cc1` [Compound 19b, (E)-4-(4-(5-((2-(hydroxyimino)-2-(p-tolyl)ethyl)thio)-4-phenyl-4H-1,2,4-triazol-3-yl)-5-methyl-1H-1,2,3-triazol-1-yl)benzenesulfonamide]: the figures for the IC50 in assay [1] and in assay [2] were 0.485 ± 0.048 µM and 4.42 ± 0.021 µM, respectively. The “COX-2 S.I.” value in [1] is listed as 9.11.

Turning to `COc1ccc(/C(CSc2nnc(-c3nnn(-c4ccc(S(N)(=O)=O)cc4)c3C)n2-c2ccccc2)=N\O)cc1` [Compound 19c, (E)-4-(4-(5-((2-(hydroxyimino)-2-(4-methoxyphenyl)ethyl)thio)-4-phenyl-4H-1,2,4-triazol-3-yl)-5-methyl-1H-1,2,3-triazol-1-yl)benzenesulfonamide], in assay [4], the “cell cycle arrest phase” value is on record as “cell cycle arrest at G2/M phase”, the “%G0-G1” value was found to be 37.88%, the “%G2-M” value was determined as 26.98% and the “%S” value stood at 35.14%. The molecule also showed an IC50 in assay [5] of 22.4 µM. Besides, in assay [6], the IC50 is 4.5 µM. For the same molecule, in [7], the IC50 came to 14 µM. Moreover, in [8], inhibition was half-maximal at 0.09 µM (IC50). In addition, the IC50 in assay [9] was 4.5 to 14 µM. The IC50 in assay [10] was 15.4 µM. For the same molecule, in assay [1], inhibition was half-maximal at 0.309 ± 0.041 µM (IC50) and the “COX-2 S.I.” value turned out to be 34.62. Also, in [3], half-maximal inhibition (IC50) required 0.112 µM. In addition, in assay [11], the “Apoptosis Early” value is recorded as 21.85%, the “Apoptosis Late” value is 12.36%, the “Apoptosis Total” value is given as 41.55 and the Necrosis stood at 7.34%. In [11], the “late apoptosis increase compared to control” value is on record as 45.77 fold and the “early apoptosis increase compared to control” value turned out to be 53.29 fold. The molecule further yielded an IC50 in assay [2] of 10.7 ± 0.025 µM.

In the case of `COc1ccc(-n2c(SC/C(=N/O)c3ccc(C)cc3)nnc2-c2nnn(-c3ccc(S(N)(=O)=O)cc3)c2C)cc1` [Compound 19h, (E)-4-(4-(5-((2-(hydroxyimino)-2-(p-tolyl)ethyl)thio)-4-(4-methoxyphenyl)-4H-1,2,4-triazol-3-yl)-5-methyl-1H-1,2,3-triazol-1-yl)benzenesulfonamide], in assay [4], the “cell cycle arrest phase” value is reported as “cell cycle arrest at G2/M phase”, the “%G0-G1” value stood at 45.44%, the “%G2-M” value is listed as 26.39% and the “%S” value stood at 28.17%. In [5], the IC50 was found to be 22.7 µM. Moreover, the IC50 in [6] is 4 µM. Also, the IC50 in assay [7] was 15 µM. The molecule further showed an IC50 in [8] of 0.07 µM. Besides, the IC50 in assay [10] turned out to be 11.3 µM. In assay [1], the IC50 turned out to be 0.309 ± 0.071 µM and the “COX-2 S.I.” value was 27.83. In addition, inhibition in [3] was half-maximal at 0.169 µM (IC50). Also, in assay [11], the “Apoptosis Early” value was 22.54%, the “Apoptosis Late” value came to 14.91%, the “Apoptosis Total” value is listed as 42.21 and the Necrosis is 4.76%. Also, in [11], the “late apoptosis increase compared to control” value stood at 55.22 fold and the “early apoptosis increase compared to control” value was 54.97 fold. Also, it took 8.6 ± 0.027 µM to reach half-maximal inhibition in [2] (IC50).

`COc1ccc(/C(CSc2nnc(-c3nnn(-c4ccc(S(N)(=O)=O)cc4)c3C)n2-c2ccc(OC)cc2)=N\O)cc1` [Compound 19i, (E)-4-(4-(5-((2-(hydroxyimino)-2-(4-methoxyphenyl)ethyl)thio)-4-(4-methoxyphenyl)-4H-1,2,4-triazol-3-yl)-5-methyl-1H-1,2,3-triazol-1-yl)benzenesulfonamide]: the IC50 in assay [1] is 0.363 ± 0.061 µM; in assay [2] it was 4.6 ± 0.048 µM. In addition, the “COX-2 S.I.” value in [1] amounted to 12.67.

As to `COc1ccc(-n2c(SC/C(=N/O)c3ccc(Cl)cc3)nnc2-c2nnn(-c3ccc(S(N)(=O)=O)cc3)c2C)cc1` [Compound 19j, (E)-4-(4-(5-((2-(4-chlorophenyl)-2-(hydroxyimino)ethyl)thio)-4-(4-methoxyphenyl)-4H-1,2,4-triazol-3-yl)-5-methyl-1H-1,2,3-triazol-1-yl)benzenesulfonamide], the IC50 was 4.5 µM in [9], 0.397 ± 0.025 µM in [1] and 3.43 ± 0.026 µM in assay [2]. The “COX-2 S.I.” value in assay [1] was determined as 8.63.

`COc1cccc2c1C(=O)c1c(O)c3c(c(O)c1C2=O)C[C@@](O)(C(=O)CO)C[C@@H]3O[C@H]1C[C@H](N)[C@H](O)[C@H](C)O1` [Doxorubicin, doxorubicin, reference compound]: the IC50 in assay [7] amounted to 0.3 µM; in assay [10], 4.28 µM.

Take `Cc1c(-c2nnc(SC/C(=N/O)c3ccc(Cl)cc3)n2-c2ccccc2)nnn1-c1ccc(S(N)(=O)=O)cc1` [Compound 19d, (E)-4-(4-(5-((2-(4-chlorophenyl)-2-(hydroxyimino)ethyl)thio)-4-phenyl-4H-1,2,4-triazol-3-yl)-5-methyl-1H-1,2,3-triazol-1-yl)benzenesulfonamide]: in [1], half-maximal inhibition (IC50) required 0.437 ± 0.037 µM and the “COX-2 S.I.” value was found to be 10.59. The IC50 in assay [2] came out at 4.63 ± 0.023 µM.

In the case of `CNC(=O)c1cc(Oc2ccc(NC(=O)Nc3ccc(Cl)c(C(F)(F)F)c3)cc2)ccn1` [Sorafenib, sorafenib, reference compound], the IC50 in [9] worked out at 3.5 µM.
